Compound activity (PubChem BioAssay)
An excerpt weighted towards active compounds, which were near 2.4% of everything screened.
Rpn11 inh: inhibitors of human proteasome Rpn11; 360,000 compounds, 0.59% hits; AID 588493; human 26S proteasome, Ub4-pepOG fluorescence polarization; 20S core pre-blocked with epoxomicin; O00487; inhibition, % at 20 µM;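 active = inhibition at 20 µM, scaled to each plate's controls, above about 33%, limit read from the data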
Rin1-Abl PPI inh: blocks binding of human Rin1 to Abl | AID 588664 | inhibition, % at 7.35 µM | 360,000 compounds, 0.4% hits | TR-FRET Rin1/Abl binding, biochemical | P00519+Q13671; in the data active = inhibition above about 5%, passing the limit was not always enough
HNF4A DNA FP: change in binding of human HNF4 alpha to DNA. P41235. HNF4a-FITC DNA binding, fluorescence polarization, 1 h. activity change, % at 10 µM. 360,000 compounds, 0.3% hits; in the data active = activity change above about 30%, passing the limit was not always enough
TPT1 inhibitor: inhibitors of Candida albicans tRNA 2'-phosphotransferase TPT1; recombinant caTPT1, FP RNA substrate dephosphorylation; inhibition, % at 5 µM; 300,000 compounds, 0.81% hits;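 active = inhibition above the mean of all tested compounds plus 3 SD, set per screening campaign, cut at about 24% in these data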;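 note: plate controls were DMSO alone for no effect and ferristatin control at 100 nM for full effect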
CSN inh: blocks human CSN-mediated cullin deneddylation | Q92905 | Purified CSN, SCF-Nedd8-OG deneddylation, fluorescence polarization | inhibition, % at 12.5 µM | 360,000 compounds, 0.38% hits;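 active = pattern-corrected inhibition above about 35%, with an unprinted fluorescence ratio check between 0.5 and 1.5, limit read from the data, passing the limit was not always enough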;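 note: 0% = enzyme with substrate and 100% = substrate without enzyme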
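Material: human Csn5 produced in HEK293T cells; Input: enzyme 0.24 nM; Reagent: SCFSkp2-Nedd8OG substrate at 10 nM final; Dosing: 12.5 µM compound; Incubation: 90 min reaction at room temperature; Detection: fluorescence polarization of the substrate; Evaluation: % inhibition of substrate cleavage by Csn5; Control set: substrate-only high control, full reaction low control.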
Neddylation inh: blocks human cullin neddylation; 360,000 compounds, 0.58% hits; TR-FRET cullin neddylation, biochemical; AID 651699; inhibition, % at 25 µM; in the data active = inhibition above about 36%
Rpn11 inh conf: Rpn11 inhibition confirmation, single concentration; 1,900 compounds, 29% hits; shares compounds with Rpn11 inh; inhibition, % at 20 µM; AID 602318; purified human 26S proteasome, Ub4-pepOG fluorescence polarization; proteasome pretreated with epoxomicin
MMP-2 counter-1: MMP-2 (human) inhibition counter-screen. 1,900 compounds, 4% hits. shares compounds with Rpn11 inh. recombinant MMP-2, FRET peptide cleavage fluorescence. inhibition, % at 20 µM. AID 602330;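 note: human MMP-2 activated beforehand with APMA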
Thrombin inh: blocks bovine thrombin, flagging nonselective RPN11 hits; bovine thrombin cleavage of Ub4-pepOG, fluorescence polarization; shares compounds with Rpn11 inh; inhibition, % at 20 µM; 1,900 compounds, 13% hits; AID 602333;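 active = mean inhibition at least 40% at 20 µM, or signal 3 deviations below plate average, so some actives read negative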;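 note: plate controls were thrombin with DMSO for no effect and buffer wells lacking thrombin for full effect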
Target sequence (P00735 whole entry, looked up): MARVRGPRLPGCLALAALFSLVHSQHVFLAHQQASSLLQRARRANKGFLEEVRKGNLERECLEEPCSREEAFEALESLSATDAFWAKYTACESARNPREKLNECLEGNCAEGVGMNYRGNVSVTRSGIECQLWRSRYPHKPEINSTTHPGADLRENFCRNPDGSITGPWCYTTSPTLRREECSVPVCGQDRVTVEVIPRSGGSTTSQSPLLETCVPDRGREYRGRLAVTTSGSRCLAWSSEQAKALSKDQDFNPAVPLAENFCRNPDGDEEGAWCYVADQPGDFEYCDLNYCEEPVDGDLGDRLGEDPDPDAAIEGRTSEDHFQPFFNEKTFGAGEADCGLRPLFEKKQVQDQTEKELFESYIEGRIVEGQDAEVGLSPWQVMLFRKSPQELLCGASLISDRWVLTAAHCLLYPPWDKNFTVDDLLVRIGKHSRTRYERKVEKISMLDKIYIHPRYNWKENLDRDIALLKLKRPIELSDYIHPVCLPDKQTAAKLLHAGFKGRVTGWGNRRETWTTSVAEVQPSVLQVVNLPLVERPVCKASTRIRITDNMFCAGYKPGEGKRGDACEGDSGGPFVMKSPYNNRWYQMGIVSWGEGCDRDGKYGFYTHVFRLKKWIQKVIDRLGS
Rin1 Abl conf: Rin1-Abl interaction inhibition confirmation. inhibition, % at 7.35 µM. 1,300 compounds, 49% hits. TR-FRET Rin1-Abl binding, purified proteins. AID 602124. shares compounds with Rin1-Abl PPI inh; in the data active = inhibition above about 6.5%
GFP quench: quenches GFP fluorescence, counter-screen for Rin1-Abl inhibitors. AID 602125. shares compounds with Rin1-Abl PPI inh. 1,300 compounds, 8.5% hits. inhibitors/quenchers counterscreen. inhibition, % at 6.75 µM; in the data active = inhibition above about 6.5%;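 note: ABL1-eGFP fusion protein alone without its partner RIN1-SBP; 0% = protein with vehicle and 100% = wells lacking protein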
Neddyl inh conf: confirmation of human cullin neddylation inhibitors; shares compounds with Neddylation inh; TR-FRET cullin neddylation biochemical assay; 1,800 compounds, 13% hits; AID 652217; calls only at 25 µM;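 note: neddylation substrate is the cullin 1 ring ligase complex with SKP2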
CSN5 deneddyl: Csn5 (human) deneddylation inhibition, single-concentration validation | shares compounds with CSN inh | Csn5 deneddylation of SCF-Nedd8OG, fluorescence polarization, 90 min | inhibition, % at 16.6 µM | 540 compounds, 62% hits | AID 720654; in the data active = inhibition above about 50%;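 note: 0% = DMSO with enzyme and 100% = no enzyme wells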
MMP-2 counter-2: blocks human MMP-2 in a CSN deneddylation counter-screen; shares compounds with CSN inh; recombinant MMP-2, FRET substrate fluorescence, 60 min; inhibition, % at 16.6 µM; 540 compounds, 33% hits; AID 720655;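 active = corrected plate-normalized z-score of 5 or more, or -5 or less, or inhibition of 15% or more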;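 note: plate controls were DMSO wells with enzyme for no effect and buffer wells lacking MMP-2 for full effect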
Thrombin cntr: thrombin (bovine) inhibition, counter-screen for CSN hits; shares compounds with CSN inh; bovine thrombin cleavage of Ub4-pepOG, fluorescence polarization; inhibition, % at 16.6 µM; 540 compounds, 49% hits; AID 720656;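 active = inhibition at or above a set limit, with a fluorescence interference ratio between 0.5 and a set maximum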
* marks the source's active call; other numbers are inactive results; i = inactive; . = no result given; + = active, no number. Cut-off read from the data, not from the text of the source, unless noted: active = inhibition above about 40%; inactive = the rest.

SMILES	Rpn11 inh	Rin1-Abl PPI inh	HNF4A DNA FP	TPT1 inhibitor	CSN inh	Neddylation inh	Rpn11 inh conf	MMP-2 counter-1	Thrombin inh	others
CC(C)CC(NC(=O)CNC(=O)C1O[C@@H]2OC(C)(C)O[C@@H]2[C@H]2OC(C)(C)O[C@@H]12)C(=O)O (stereo partly drawn)	-5	2	-4	2	-3	-9	.	.	.
O=C1NC(N2CCOCC2)=N/C1=C/c1ccc2c(c1)OCO2	4	-1	-2	1	5	1	.	.	.
Cc1ccccc1CC(=O)Nc1ccc(C(=O)N2CCCC2)cc1	39*	4	13	-5	0	-9	3	-28	-12
Cc1c2c(=O)n(-c3nc4ccccc4s3)nc-2cc(O)n1Cc1ccccc1	41*	1	-7	.	11	41*	6	-14	6
O=C(Nc1ccc(C2=NCCN2)cc1)c1ccc(C(=O)Nc2ccc(C3=NCCN3)cc2)c([N+](=O)[O-])c1	73*	0	76	-1	117*	-19	35	61*	-21	CSN5 deneddyl=-40;MMP-2 counter-2=86*;Thrombin cntr=-1
COc1ccc(-c2cc(C(=O)Nc3cc(Br)ccc3O)no2)cc1	55*	1	25	-5	6	1	17	-19	-2
CCOC(=O)C1(C)CCCCN1C(=O)c1cccnc1 (stereo not drawn)	-3	-7	1	.	-2	-3	.	.	.
CCOc1ccc(NC(=O)CN(c2ccc([N+](=O)[O-])cc2)S(=O)(=O)c2ccccc2)cc1	-6	-3	1	-5	-4	-25	.	.	.
NC(=O)c1cc2cc(Cl)ccc2oc1=O	9	0	6	0	1	-8	.	.	.
CCN1CCc2nc3ccccc3c(C(=O)Nc3ccc(C#N)cc3)c2C1	6	1	1	-3	-3	0	.	.	.
O=C1C=CC(=O)N1CCNc1ncc(C(F)(F)F)cc1Cl	-2	-3	3	.	1	-5	.	.	.
CCN(CC)CCOC(=O)c1ccc(N/C=C(/C#N)c2nc(-c3ccc(OC)c(OC)c3)cs2)cc1	95*	-13	207	2	126*	64*	70*	-93	57*	CSN5 deneddyl=-30;MMP-2 counter-2=-42*;Thrombin cntr=14
COC(=O)c1ccc(NC(=O)c2ccc(NC(=O)c3ccco3)cc2)cc1	96*	-3	102*	8	67*	3	85*	7	0	CSN5 deneddyl=104*;MMP-2 counter-2=6;Thrombin cntr=-6
O=C(CSc1ccc([N+](=O)[O-])cn1)Nc1ccc2c(c1)OCO2	-4	2	-4	1	-4	-29	.	.	.
CCN(CC)c1ccc(C(=C2C=CC(=[N+](CC)CC)C=C2)c2ccccc2)cc1	4	4	0	.	-3	7	.	.	.
O=C1NC(=Nc2ccc3ccccc3c2)S/C1=C/c1ccco1	40*	4	11	19	67*	-37	25	-21	16	CSN5 deneddyl=85*;MMP-2 counter-2=4;Thrombin cntr=18*
C#CCOc1ccc(C2C(C#N)=C(N)Oc3cc(O)ccc32)cc1 (stereo not drawn)	52*	-2	24	8	6	56*	4	-28	-32	Neddyl inh conf=i
C=CCn1c(C#N)c(N)sc1=N	45*	1	19	11	3	9	5	-33	-14
COc1cc2c(C#CCO)c(-c3ccc(C#N)cc3)oc(=O)c2cc1OC	56*	-3	2	.	19	75*	19	-30	4	Neddyl inh conf=+
Clc1ccc(Br)cc1-c1nc(-c2ccncc2)no1	88*	0	5	0	-2	-70	32	21	-4
S=c1[nH]nc(-c2cc(-c3ccccc3)n[nH]2)n1/N=C/c1ccc(Cl)c(Cl)c1	58*	-5	9	0	72*	83*	55*	15	-15	Neddyl inh conf=i
C[C@H](NC(=O)c1ncn2c1c(=O)[nH]c1ccc(Br)cc12)c1ccccc1	+	7.9*	39	.	34	-180	5	-2	-8	Rin1 Abl conf=-22;GFP quench=0
CNC(=S)N/N=C(\C)c1ccc(C)c(C)c1	-4	1	1	1	4	2	.	.	.
COc1cc([N+](=O)[O-])ccc1N1C(=O)C2C3C=CC(C4CC34)C2C1=O (stereo not drawn)	2	-2	2	-3	-2	-28	.	.	.
COc1ccc(C2C(C#N)=C(N)Oc3cc(O)ccc32)cc1Cl (stereo not drawn)	59*	0	32	19	7	48*	-4	-16	-8	Neddyl inh conf=i
COC(=O)[C@]12CCCCC=C1N(Cc1ccc3c(c1)OCO3)C(=O)[C@H](CC(=O)NCCCCc1ccccc1)C2	.	.	2	.	3	-2	.	.	.
CC(NC(=O)/C(C#N)=C/c1ccc([N+](=O)[O-])o1)c1ccccc1 (stereo not drawn)	40	4	13	23	18	4	.	.	.
